# Results as given in ChEMBL document CHEMBL1147356, “Structure and stereochemistry of pectinolides A-C, novel antimicrobial and cytotoxic 5,6-dihydro-alpha-pyrones from Hyptis pectinata” (1993).
# Active and inactive are the calls of the source. The rule behind the calls is not given here.
# Assays:
# [1] = Cytotoxicity against human BC1 cells after 72 hrs by sulforhodamine B assay; assay type: functional; settings: BC1, 72 h, read-out: ED50 (the source's name)
# Method in brief: (§1)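 Log-phase cells treated with five sample concentrations (20.0–0.032 μg/ml) in DMSO for 72 h at 37°, 5% CO₂, 100% humidity. Sulforhodamine B staining quantified cells per well; results given as ED50.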
# Bacillus subtilis [2] = test: Antibacterial activity against Bacillus subtilis ATCC 6633 at 1 mg/ml after 24 hrs at 37 degC by agar hole-plate diffusion assay; assay type: functional; settings: ATCC 6633, 24 h, read-out: IZ
# Method in brief: (§2)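 Agar hole-plate diffusion. Agar plates (15 ml) seeded with 1 ml overnight broth culture (10⁶ bacteria/ml); 11 mm holes filled with 100 μl of pure compound at 1 mg/ml. Streptomycin sulfate (1 mg/ml) as positive control. Duplicate per organism, 24 h at 37°. Inhibition zone diameters measured.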
# Bacillus subtilis [3] = test: Antibacterial activity against Bacillus subtilis ATCC 6633 after overnight incubation at 37 degC by twofold serial dilution technique; assay type: functional
# Method in brief: (§3)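 Twofold broth dilution MIC. Sample at 1 mg/ml in MeOH-H2O (1:1), 0.5 ml added to 4.5 ml nutrient broth, then doubling dilutions from 100 to 0.2 μg/ml. Each tube inoculated to 10⁶ organisms/ml final. Duplicate per organism, with solvent and streptomycin control broths.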
# Staphylococcus aureus [4] = test: Antibacterial activity against Staphylococcus aureus ATCC 6538 at 1 mg/ml after 24 hrs at 37 degC by agar hole-plate diffusion assay; assay type: functional; settings: ATCC 6538, 24 h, read-out: IZ; method in brief: as §2
# [5] = Cytotoxicity against human Col2 cells after 72 hrs by sulforhodamine B assay; settings: Col2, 72 h, read-out: ED50 (the source's name)
# Pseudomonas aeruginosa [6] = test: Antibacterial activity against Pseudomonas aeruginosa ATCC 9027 by agar diffusion technique; assay type: functional
# Staphylococcus aureus [7] = test: Antibacterial activity against Staphylococcus aureus ATCC 6538 after overnight incubation at 37 degC by twofold serial dilution technique; assay type: functional; method in brief: as §3
# Escherichia coli [8] = test: Antibacterial activity against Escherichia coli ATCC 8739 at < 100 ug/ml after 24 hrs at 37 degC by agar hole-plate diffusion assay; assay type: functional, organism-based
# SK-MEL-2 = test: Cytotoxicity against human SK-MEL-2 cells after 72 hrs by sulforhodamine B assay; assay type: functional; settings: SK-MEL-2, 72 h, read-out: ED50 (the source's name); method in brief: as §1
# [9] = Cytotoxicity against vinblastine-resistant human KBV1 cells after 72 hrs by sulforhodamine B assay; assay type: functional; settings: KB-V1, 72 h, read-out: ED50 (the source's name); method in brief: as §1
# ZR-75-1 = test: Cytotoxicity against human ZR-75-1 cells after 72 hrs by sulforhodamine B assay; assay type: functional; settings: ZR-75-1, 72 h, read-out: ED50 (the source's name); method in brief: as §1
# P388 = test: Cytotoxicity against mouse P388 cells after 48 hrs by sulforhodamine B assay; assay type: functional; settings: P388, 48 h, read-out: ED50 (the source's name)
# Method in brief: (§4)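 Log-phase cells exposed to five concentrations (20.0–0.032 μg/ml) of sample in DMSO for 48 h at 37°, 5% CO₂, 100% humidity. Cell quantity per well determined by sulforhodamine B staining; ED50 reported.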
# Candida albicans [10] = test: Antifungal activity against Candida albicans ATCC 10231 by agar diffusion technique; assay type: functional
# A-431 = test: Cytotoxicity against human A431 cells after 72 hrs by sulforhodamine B assay; assay type: functional; settings: A-431, 72 h, read-out: ED50 (the source's name); method in brief: as §1
# HT-1080 = test: Cytotoxicity against human HT1080 cells after 48 hrs by sulforhodamine B assay; assay type: functional; settings: HT-1080, 48 h, read-out: ED50 (the source's name); method in brief: as §4
# KB = test: Cytotoxicity against human KB cells after 72 hrs by sulforhodamine B assay; assay type: functional; settings: read-out: ED50 (the source's name); method in brief: as §1
# Candida albicans [11] = test: Antifungal activity against Candida albicans ATCC 10231 at < 100 ug/ml after 24 hrs at 25 degC by agar hole-plate diffusion assay; assay type: functional, organism-based
# LNCaP = test: Cytotoxicity against human LNCAP cells after 72 hrs by sulforhodamine B assay; assay type: functional; settings: read-out: ED50 (the source's name); method in brief: as §1
# Pseudomonas aeruginosa [12] = test: Antibacterial activity against Pseudomonas aeruginosa ATCC 9027 at < 100 ug/ml after 24 hrs at 37 degC by agar hole-plate diffusion assay; assay type: functional, organism-based
# [13] = Cytotoxicity against human LUC1 cells after 48 hrs by sulforhodamine B assay; assay type: functional; settings: LUC1, 48 h, read-out: ED50 (the source's name); method in brief: as §4
# Escherichia coli [14] = test: Antibacterial activity against Escherichia coli ATCC 8739 by agar diffusion technique; assay type: functional
# Bacillus subtilis [15] = test: Antibacterial activity against Bacillus subtilis ATCC 6633 at < 100 ug/ml after 24 hrs at 37 degC by agar hole-plate diffusion assay; assay type: functional, organism-based
# Staphylococcus aureus [16] = test: Antibacterial activity against Staphylococcus aureus ATCC 6538 at < 100 ug/ml after 24 hrs at 37 degC by agar hole-plate diffusion assay; assay type: functional, organism-based
Compound,EC50 [1],zone of inhibition at 1000 µg/mL (Bacillus subtilis [2]),MIC (Bacillus subtilis [3]),zone of inhibition at 1000 µg/mL (Staphylococcus aureus [4]),MIC (Pseudomonas aeruginosa [6]),MIC (Staphylococcus aureus [7]),Activity (Escherichia coli [8]),EC50 (SK-MEL-2),EC50 [9],EC50 (ZR-75-1),EC50 (P388),MIC (Candida albicans [10]),EC50 (A-431),EC50 (HT-1080),EC50 (KB),Activity (Candida albicans [11]),EC50 (LNCaP),Activity (Pseudomonas aeruginosa [12]),EC50 [13],MIC (Escherichia coli [14]),further results
CCCC[C@@H](/C=C\[C@@H]1OC(=O)C=C[C@@H]1O)OC(C)=O [PECTINOLIDE C],2 µg/mL,8 mm,12.5 µg/mL,4 mm,> 500 µg/mL,100 µg/mL,inactive,3.3 µg/mL,3.2 µg/mL,1.9 µg/mL,2.2 µg/mL,> 500 µg/mL,0.8 µg/mL,1.8 µg/mL,1.7 µg/mL,inactive,0.8 µg/mL,inactive,2.3 µg/mL,> 500 µg/mL,EC50 [5]: 1.6 µg/mL
CC(=O)O[C@@H](C)[C@@H](/C=C/[C@@H]1O[C@@H]1[C@H]1CC=CC(=O)O1)OC(C)=O,4.8 µg/mL,,,,,,,4.1 µg/mL,3.4 µg/mL,4.7 µg/mL,0.4 µg/mL,,1.9 µg/mL,5.7 µg/mL,2.9 µg/mL,,1.8 µg/mL,,3.3 µg/mL,,Activity (Bacillus subtilis [15]): inactive; Activity (Staphylococcus aureus [16]): inactive
CCCC[C@H](OC(C)=O)[C@@H](O)[C@H](O)[C@@H]1OC(=O)C=C[C@@H]1OC(C)=O,9.9 µg/mL,7 mm,50 µg/mL,4 mm,300 µg/mL,75 µg/mL,inactive,6 µg/mL,> 20 µg/mL,6.2 µg/mL,0.5 µg/mL,200 µg/mL,4.5 µg/mL,6.7 µg/mL,5.9 µg/mL,inactive,4.5 µg/mL,inactive,8.8 µg/mL,300 µg/mL,EC50 [5]: 5.1 µg/mL
CCCC[C@H](OC(C)=O)[C@@H](OC(C)=O)[C@H](OC(C)=O)[C@@H]1OC(=O)C=C[C@@H]1OC(C)=O,7 µg/mL,5 mm,50 µg/mL,4 mm,200 µg/mL,100 µg/mL,inactive,4.5 µg/mL,6.3 µg/mL,7.8 µg/mL,0.4 µg/mL,500 µg/mL,2.6 µg/mL,8.4 µg/mL,4.4 µg/mL,inactive,1.9 µg/mL,inactive,7.6 µg/mL,300 µg/mL,
CC(=O)O[C@H](/C=C\[C@H]1CC=CC(=O)O1)C[C@@H](OC(C)=O)[C@H](C)OC(C)=O [HYPTOLIDE],2.4 µg/mL,5 mm,100 µg/mL,,> 500 µg/mL,> 100 µg/mL,inactive,12.2 µg/mL,4.5 µg/mL,6.4 µg/mL,1.6 µg/mL,> 500 µg/mL,3.7 µg/mL,9.6 µg/mL,3.6 µg/mL,inactive,7.5 µg/mL,inactive,4.9 µg/mL,> 500 µg/mL,Activity (Bacillus subtilis [15]): inactive; Activity (Staphylococcus aureus [16]): inactive
CCCC[C@H](OC(=O)CCl)[C@@H](OC(C)=O)[C@H](OC(C)=O)[C@@H]1OC(=O)C=C[C@@H]1OC(C)=O,,7 mm,50 µg/mL,5 mm,300 µg/mL,75 µg/mL,inactive,,,,,200 µg/mL,,,,inactive,,inactive,,300 µg/mL,
CCCC[C@H](OC(C)=O)[C@@H](OC(C)=O)[C@H](OC(C)=O)[C@H]1CC=CC(=O)O1 [BORONOLIDE],2.8 µg/mL,,,,,,,3.3 µg/mL,8.6 µg/mL,8.7 µg/mL,1 µg/mL,,6.5 µg/mL,4.5 µg/mL,4 µg/mL,,3.2 µg/mL,,3.9 µg/mL,,Activity (Bacillus subtilis [15]): inactive; Activity (Staphylococcus aureus [16]): inactive
CCCC[C@@H](/C=C\[C@@H]1OC(=O)C[C@@H](OC)[C@@H]1O)OC(C)=O,> 20 µg/mL,,> 100 µg/mL,,> 500 µg/mL,> 100 µg/mL,inactive,> 20 µg/mL,> 20 µg/mL,> 20 µg/mL,> 5 µg/mL,> 500 µg/mL,> 20 µg/mL,> 20 µg/mL,> 20 µg/mL,inactive,> 20 µg/mL,inactive,> 20 µg/mL,> 500 µg/mL,Activity (Bacillus subtilis [15]): inactive
CN[C@@H]1[C@H](O[C@H]2[C@H](O[C@H]3[C@H](O)[C@@H](O)[C@H](N=C(N)N)[C@@H](O)[C@@H]3N=C(N)N)O[C@@H](C)[C@]2(O)C=O)O[C@@H](CO)[C@H](O)[C@H]1O.CN[C@@H]1[C@H](O[C@H]2[C@H](O[C@H]3[C@H](O)[C@@H](O)[C@H](N=C(N)N)[C@@H](O)[C@@H]3N=C(N)N)O[C@@H](C)[C@]2(O)C=O)O[C@@H](CO)[C@H](O)[C@H]1O.O=S(=O)(O)O.O=S(=O)(O)O.O=S(=O)(O)O [STREPTOMYCIN SULFATE],,13 mm,3.12 µg/mL,9 mm,,6.25 µg/mL,,,,,,,,,,,,,,,
CCCC[C@@H](/C=C\[C@@H]1OC(=O)C=C[C@@H]1OC(C)=O)OC(C)=O [PECTINOLIDE A],1 µg/mL,10 mm,6.25 µg/mL,8 mm,200 µg/mL,12.5 µg/mL,inactive,0.7 µg/mL,1.8 µg/mL,3.6 µg/mL,0.9 µg/mL,250 µg/mL,1.4 µg/mL,1.7 µg/mL,1.8 µg/mL,inactive,0.7 µg/mL,inactive,0.9 µg/mL,200 µg/mL,EC50 [5]: 1 µg/mL
NYSTATIN,,,,,,,,,,,,,,,,,,,,,inhibition zone (IZ) (Candida albicans [11]): 7 mm
CCCC[C@H](O)/C=C\[C@@H]1OC(=O)C=C[C@@H]1OC(C)=O [PECTINOLIDE B],2.5 µg/mL,6 mm,25 µg/mL,4 mm,300 µg/mL,100 µg/mL,inactive,2.2 µg/mL,2 µg/mL,1.6 µg/mL,0.1 µg/mL,300 µg/mL,0.6 µg/mL,2.3 µg/mL,1.4 µg/mL,inactive,0.9 µg/mL,inactive,3.8 µg/mL,300 µg/mL,EC50 [5]: 1.1 µg/mL
